The source of these data is ChEMBL document CHEMBL1146236, “Antineoplastic agents. 560. Isolation and structure of kitastatin 1 from an Alaskan Kitasatospora sp” (2007).

One experiment concerns DU-145. Kind of experiment: Growth inhibition of human DU145 cells after 48 hrs by sulforhodamine B assay. In kind it is functional. As to conditions: DU-145, 48 h. Summed up: (§1)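 Cells in 5% fetal bovine serum/RPMI1640 were seeded and preincubated 24 h, then exposed to serial compound dilutions for 48 h. Plates were TCA-fixed, stained with sulforhodamine B and read by microplate reader. ED50 (concentration giving 50% reduction in net protein increase) was calculated from optical density data.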
Background: Sulforhodamine B stains cellular protein and so reports cell mass.

A further experiment relates to MCF7. Nature of the experiment: Growth inhibition of human MCF7 cells after 48 hrs by sulforhodamine B assay. In kind it is functional. The following applies: MCF7, 48 h. The method in brief: as §1
Another experiment concerns Micrococcus luteus. Kind of experiment: Antibacterial activity against Micrococcus luteus Presque Isle 456. In kind it is functional. Summed up:
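Broth microdilution susceptibility test per NCCLS standards, strain Presque Isle 456. Compound reconstituted in sterile DMSO, diluted in the appropriate medium immediately before testing. MIC taken as the lowest concentration giving complete inhibition of visible growth (optically clear).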

In the next experiment the test system is NCI-H460. Kind of experiment: Growth inhibition of human NCI-H460 cells after 48 hrs by sulforhodamine B assay. It is filed as functional. As to conditions: NCI-H460, 48 h. Summed up: as §1
The next experiment deals with KM-20L2. Nature of the experiment: Growth inhibition of human KM20L2 cells after 48 hrs by sulforhodamine B assay. As to conditions: KM-20L2, 48 h. It is filed as functional. The method in brief:
as §1

The test system of a further experiment is SF-268. Nature of the experiment: Growth inhibition of human SF268 cells after 48 hrs by sulforhodamine B assay. It is filed as functional. As to conditions: SF-268, 48 h. The method in brief:
as §1

Another experiment has as its system P388. Nature of the experiment: Growth inhibition of mouse P388 cells after 48 hrs by Coulter particle counting. The following applies: P388, 48 h, read-out: ED50 (the source's name).
Another experiment deals with BXPC-3. Nature of the experiment: Growth inhibition of human BXPC3 cells after 48 hrs by sulforhodamine B assay. It is filed as functional. The following applies: BXPC-3, 48 h. Summed up: as §1
Another experiment concerns Enterococcus faecalis. Kind of experiment: Antibacterial activity against Enterococcus faecalis ATCC 29212. In kind it is functional. The method in brief: (§2)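 Broth microdilution susceptibility testing, following NCCLS reference methods (M7-A5 for bacteria, M27-A2 for yeasts). Compounds reconstituted in sterile DMSO and diluted in the appropriate medium just before testing. MIC was the lowest concentration giving complete inhibition of visible growth (optically clear).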

In a further experiment the test system is Cryptococcus neoformans. Kind of experiment: Antifungal activity against Cryptococcus neoformans ATCC 90112. It is filed as functional. Summed up: as §2

Converted amounts (≈) assume the structure as drawn. Where only a bound is given, the exact number is not on record here.

Turning to `CCC(C)[C@@H]1OC(=O)[C@H](C)OC(=O)[C@@H](NC(=O)c2cccc(NC=O)c2O)[C@@H](C)OC(=O)[C@H](C(C)C)OC(=O)C(C)(C)C(=O)[C@H](CC(C)C)NC1=O` (stereo not given in full), the GI50 with DU-145 is less than 0.1 ng/mL; in the experiment with MCF7, 0.64 ng/mL (≈ 0.872 nM); in the experiment with NCI-H460, 0.63 ng/mL (≈ 0.859 nM); in the experiment with KM-20L2, 0.58 ng/mL (≈ 0.79 nM); in the experiment with SF-268, 16 ng/mL (≈ 21.8 nM); in the experiment on BXPC-3, 1200 ng/mL (≈ 1640 nM). For the same compound, the MIC against Micrococcus luteus came out at 64000 ng/mL (≈ 87200 nM). In the experiment with P388, the EC50 is 33 ng/mL (≈ 45 nM).

For the compound `CCC(C)[C@@H]1OC(=O)[C@H](C)OC(=O)[C@@H](NC(=O)c2cccc(N)c2O)[C@@H](C)OC(=O)[C@H](CC(C)C)OC(=O)C(C)(C)C(=O)[C@H](CC(C)C)NC1=O` (stereo not given in full) [KITASTATIN], the concentration for 50% growth inhibition (GI50) is 2.6 ng/mL (≈ 3.61 nM) in the experiment on DU-145; 4 ng/mL (≈ 5.56 nM) in the experiment on MCF7; less than 1 ng/mL in the experiment on NCI-H460; 2.4 ng/mL (≈ 3.33 nM) in the experiment with KM-20L2; 3.5 ng/mL (≈ 4.86 nM) in the experiment with SF-268; 6.6 ng/mL (≈ 9.17 nM) with BXPC-3. Moreover, in the experiment with P388, the EC50 came to 45 ng/mL (≈ 62.5 nM). Further, the MIC in the experiment on Enterococcus faecalis and with Cryptococcus neoformans was 64000 ng/mL (≈ 88900 nM) throughout.

On to `CCC(C)[C@@H]1OC(=O)[C@H](C)OC(=O)[C@@H](NC(=O)c2cccc(NC=O)c2O)[C@@H](C)OC(=O)[C@H](CC(C)C)OC(=O)C(C)(C)C(=O)[C@H](CC(C)C)NC1=O` (stereo not given in full) [RESPIRANTIN], for which the GI50 with DU-145 was 0.18 ng/mL (≈ 0.241 nM); in the experiment with MCF7, 0.6 ng/mL (≈ 0.802 nM); in the experiment with NCI-H460 it was 0.6 ng/mL (≈ 0.802 nM); with KM-20L2, 0.6 ng/mL (≈ 0.802 nM); in the experiment on SF-268 it was 1.6 ng/mL (≈ 2.14 nM); in the experiment on BXPC-3, 470 ng/mL (≈ 628 nM). In addition, the EC50 in the experiment on P388 is 3.7 ng/mL (≈ 4.95 nM). Besides, in the experiment on Cryptococcus neoformans, the lowest concentration to inhibit growth (MIC) was 2000 ng/mL (≈ 2670 nM).

Usually GI50 stands for the concentration giving 50% growth inhibition. Broadly, the MIC is the least concentration at which growth counts as inhibited.
